Results published in ChEMBL document CHEMBL1124066, “Renin inhibitors containing psi[CH2O] pseudopeptide inserts” (J Med Chem, 1988).
*1 amine or outer side, *2 acyl side, *3 side chain or, on linkers, in order; H or OH if unused. Where a SMILES comes first, the peptide text is derived from it. [ ]: non-standard residue; d: D form. The star is where a group is joined. X1 = O=C([C@H](Cc1ccccc1)OC[C@@H]1CCCN1[*:1])[*:2]; X2 = CC(CN[*:1])CC(N)C(O)CC(=O)[*:2]; NHCH2(2-pyridyl) = c1ccc(CN*)nc1; Boc = CC(C)(C)OC(=O)*; For = O=C*

Molecular target: T1, Renin (Homo sapiens, UniProt P00797)
T1 sequence (P00797 whole entry): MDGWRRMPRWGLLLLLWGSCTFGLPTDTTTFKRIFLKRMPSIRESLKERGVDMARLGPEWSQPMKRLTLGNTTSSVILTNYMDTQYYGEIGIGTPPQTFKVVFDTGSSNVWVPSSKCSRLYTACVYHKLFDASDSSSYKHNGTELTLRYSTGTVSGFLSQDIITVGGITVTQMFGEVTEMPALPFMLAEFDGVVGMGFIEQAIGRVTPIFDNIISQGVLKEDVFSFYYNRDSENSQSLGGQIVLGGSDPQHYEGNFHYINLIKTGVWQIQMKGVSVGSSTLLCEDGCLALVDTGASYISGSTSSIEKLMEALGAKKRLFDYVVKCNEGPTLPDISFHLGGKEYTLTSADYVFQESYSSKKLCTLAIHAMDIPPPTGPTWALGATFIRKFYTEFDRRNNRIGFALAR
Test: Inhibition of Human plasma renin
Format: cell-free
In short: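 Lyophilized human plasma containing 0.1% EDTA was used for angiotensin I generation with phenylmethanesulfonyl fluoride and maleate buffer pH 6.0. Inhibitor was added in a 1% Tween 80/water vehicle, followed by 90 min at 37 °C. Angiotensin I was measured by radioimmunoassay. Percent inhibition was taken against control tubes. IC50 was estimated graphically from 3-4 inhibitor concentrations on a semilog plot.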

In order of rising IC50:
1. CC[C@H](C)[C@H](NC(=O)[C@@H](NC[C@H](CC(C)C)NC(=O)[C@H](Cc1c[nH]cn1)NC(=O)[C@H](Cc1ccccc1)NC(=O)[C@@H]1CCCN1C(=O)[C@H](Cc1c[nH]cn1)NC(=O)[C@@H]1CCCN1)C(C)C)C(=O)N[C@@H](Cc1c[nH]cn1)C(=O)N[C@H](CCCCN)C(=O)O  0.05 µM
2. CC[C@H](C)[C@H](NC(=O)[C@@H](NCC(O)[C@H](CC(C)C)NC(=O)[C@H](Cc1cnc[nH]1)NC(=O)[C@H](Cc1ccccc1)NC(=O)[C@@H]1CCCN1C(=O)OC(C)(C)C)C(C)C)C(=O)NCc1ccccn1 (stereo not given in full)  0.36 µM
3. CC[C@H](C)[C@H](NC(=O)[C@@H](NCC(O)[C@H](CC(C)C)NC(=O)[C@H](Cc1c[nH]cn1)NC(=O)[C@H](Cc1ccccc1)OC[C@@H]1CCCN1C(=O)[C@H](Cc1ccccc1)NC(=O)OC(C)(C)C)C(C)C)C(=O)NCc1ccccn1 (stereo not given in full)  1.6 µM
4. CC[C@H](C)[C@H](NC(=O)[C@@H](OC[C@H](CC(C)C)NC(=O)[C@H](Cc1c[nH]cn1)NC(=O)[C@H](Cc1ccccc1)NC(=O)[C@@H]1CCCN1C(=O)[C@H](Cc1c[nH]cn1)NC(=O)[C@@H]1CCCN1)C(C)C)C(=O)N[C@@H](Cc1c[nH]cn1)C(=O)N[C@H](CCCCN)C(=O)O  1.7 µM
5. CC[C@H](C)[C@H](NC(=O)[C@H](CC(C)C)OC[C@H](CC(C)C)NC(=O)[C@H](Cc1cnc[nH]1)NC(=O)[C@H](Cc1ccccc1)NC(=O)[C@@H]1CCCN1C(=O)[C@H](Cc1cnc[nH]1)NC(=O)[C@@H]1CCCN1)C(=O)N[C@@H](Cc1cnc[nH]1)C(=O)N[C@H](CCCCN)C(=O)O  1.8 µM
6. CC[C@H](C)[C@H](NC(=O)[C@@H](NCC(O)[C@H](CC(C)C)NC(=O)[C@H](Cc1c[nH]cn1)NC(=O)[C@H](Cc1ccccc1)OC[C@@H]1CCCN1C(=O)OC(C)(C)C)C(C)C)C(=O)NCc1ccccn1 (stereo not given in full)  2.3 µM
7. CC[C@H](C)[C@H](NC(=O)[C@@H](NCC(O)[C@H](CC(C)C)NC(=O)[C@H](Cc1cnc[nH]1)NC(=O)[C@H](Cc1ccccc1)OC[C@@H]1CCCN1C(=O)[C@H](Cc1cnc[nH]1)NC(=O)OC(C)(C)C)C(C)C)C(=O)NCc1ccccn1 (stereo not given in full)  3 µM
8. CC[C@H](C)[C@H](NC(=O)CC(O)C(N)CC(C)CNC(=O)[C@H](Cc1cnc[nH]1)NC(=O)[C@H](Cc1ccccc1)NC(=O)[C@@H]1CCCN1C(=O)OC(C)(C)C)C(=O)NCc1ccccn1 (stereo not given in full) (Boc-PFH[X2]I-{NHCH2(2-pyridyl)})  4.1 µM
9. CC[C@H](C)[C@H](NC(=O)CC(O)C(N)CC(C)CNC(=O)[C@H](Cc1c[nH]cn1)NC(=O)[C@H](Cc1ccccc1)NC(=O)[C@@H]1CCCN1C(=O)OC(C)(C)C)C(=O)N[C@@H](Cc1ccccc1)C(=O)OC (stereo not given in full) (Boc-PFH[X2]IF-OMe)  5.8 µM
10. CC(C)[C@H](NC(=O)[C@H](Cc1ccccc1)NC(=O)[C@H](Cc1ccccc1)NC(=O)[C@H](Cc1ccccc1)NC(=O)[C@H](Cc1c[nH]cn1)NC(=O)[C@H](Cc1ccccc1)NC(=O)[C@@H]1CCCN1C(=O)[C@H](Cc1c[nH]cn1)NC(=O)[C@@H]1CCCN1)C(=O)N[C@@H](Cc1ccc(O)cc1)C(=O)N[C@@H](CCCCN)C(=O)O [RIP] (H-PHPFHFFFVYK-OH)  7 µM
11. CC[C@H](C)[C@H](NC(=O)[C@H](C)OC[C@H](CC(C)C)NC(=O)[C@H](Cc1cnc[nH]1)NC(=O)[C@H](Cc1ccccc1)NC(=O)[C@@H]1CCCN1C(=O)[C@H](Cc1cnc[nH]1)NC(=O)[C@@H]1CCCN1)C(=O)N[C@@H](Cc1cnc[nH]1)C(=O)N[C@H](CCCCN)C(=O)O  18 µM
12. CC[C@H](C)[C@H](NC(=O)CC(O)C(N)CC(C)CNC(=O)[C@H](Cc1c[nH]cn1)NC(=O)[C@H](Cc1ccccc1)OC[C@@H]1CCCN1C(=O)[C@H](Cc1c[nH]cn1)NC(=O)OC(C)(C)C)C(=O)NCc1ccccn1 (stereo not given in full)  100 µM
13. CC[C@H](C)[C@H](NC(=O)CC(O)C(N)CC(C)CNC(=O)[C@H](Cc1cnc[nH]1)NC(=O)[C@H](Cc1ccccc1)OC[C@@H]1CCCN1C(=O)OC(C)(C)C)C(=O)NCc1ccccn1 (stereo not given in full)  140 µM
14. CC[C@H](C)[C@H](NC(=O)CC(O)C(N)CC(C)CNC(=O)[C@H](Cc1c[nH]cn1)NC(=O)[C@H](Cc1ccccc1)OC[C@@H]1CCCN1C(=O)[C@H](Cc1cn(C=O)c2ccccc12)NC(C)=O)C(=O)N[C@@H](Cc1ccccc1)C(=O)OC (stereo not given in full) (Ac-W(For)[X1]H[X2]IF-OMe)  330 µM
15. CC[C@H](C)[C@H](NC(=O)CC(O)C(N)CC(C)CNC(=O)[C@H](Cc1c[nH]cn1)NC(=O)[C@H](Cc1ccccc1)OC[C@@H]1CCCN1C(=O)[C@H](Cc1c[nH]cn1)NC(=O)OC(C)(C)C)C(=O)N[C@@H](Cc1ccccc1)C(=O)OC (stereo not given in full) (Boc-H[X1]H[X2]IF-OMe)  440 µM
16. CC[C@H](C)[C@H](NC(=O)CC(O)C(N)CC(C)CNC(=O)[C@H](Cc1cnc[nH]1)NC(=O)[C@H](Cc1ccccc1)OC[C@@H]1CCCN1C(=O)[C@H](Cc1cn(C=O)c2ccccc12)NC(=O)OC(C)(C)C)C(=O)N[C@@H](Cc1ccccc1)C(=O)OC (stereo not given in full) (Boc-W(For)[X1]H[X2]IF-OMe)  1000 µM
17. CC[C@H](C)[C@H](NC(=O)CC(O)C(N)CC(C)CNC(=O)[C@H](Cc1cnc[nH]1)NC(=O)[C@H](Cc1ccccc1)OC[C@@H]1CCCN1C(=O)OC(C)(C)C)C(=O)N[C@@H](Cc1ccccc1)C(=O)OC (stereo not given in full)  2500 µM

Species on record: Homo sapiens
Test: % compound remaining at 60 min in presence of degradative enzyme elastase (in vitro)
Format: functional
In short: (§1)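 Enzyme stocks were made in 50 mM Tris-HCl pH 7.5 (stock chymotrypsin 25 units/mL; elastase and carboxypeptidase Y 50 units/mL). Peptide at 0.8 mg/mL in 10% DMSO/Tris received 5 µL enzyme per 0.25 mL and was incubated at 37 °C for 0 or 60 min, then quenched with HPLC solvent B. Reverse-phase HPLC used an acetonitrile gradient. The 204 nm peak height was compared with the 0-min control. Incubations were run in triplicate, each assayed in duplicate.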

Compound `CC(C)[C@H](NC(=O)[C@H](Cc1ccccc1)NC(=O)[C@H](Cc1ccccc1)NC(=O)[C@H](Cc1c[nH]cn1)NC(=O)[C@H](Cc1ccccc1)NC(=O)[C@@H]1CCCN1C(=O)[C@H](Cc1c[nH]cn1)NC(=O)[C@@H]1CCCN1)C(=O)N[C@@H](Cc1ccc(O)cc1)C(=O)N[C@@H](CCCCN)C(=O)O` [RIP] (H-PHPFHFFVYK-OH) has a Remaining of 13%.

Molecular target: Chymotrypsinogen A (Bos taurus) (UniProt P00766)
Test: % compound remaining at 60 min in presence of degradative […] (in vitro)
In short: as §1

`CC(C)[C@H](NC(=O)[C@H](Cc1ccccc1)NC(=O)[C@H](Cc1ccccc1)NC(=O)[C@H](Cc1ccccc1)NC(=O)[C@H](Cc1c[nH]cn1)NC(=O)[C@H](Cc1ccccc1)NC(=O)[C@@H]1CCCN1C(=O)[C@H](Cc1c[nH]cn1)NC(=O)[C@@H]1CCCN1)C(=O)N[C@@H](Cc1ccc(O)cc1)C(=O)N[C@@H](CCCCN)C(=O)O` [RIP] (H-PHPFHFFFVYK-OH) gave a Remaining of 3%.

Test system: not listed separately
Test: % compound remaining at 60 min in presence of degradative enzyme carboxypeptidase Y (in vitro)
In short: as §1

In the case of `CC(C)[C@H](NC(=O)[C@H](Cc1ccccc1)NC(=O)[C@H](Cc1ccccc1)NC(=O)[C@H](Cc1ccccc1)NC(=O)[C@H](Cc1c[nH]cn1)NC(=O)[C@H](Cc1ccccc1)NC(=O)[C@@H]1CCCN1C(=O)[C@H](Cc1c[nH]cn1)NC(=O)[C@@H]1CCCN1)C(=O)N[C@@H](Cc1ccc(O)cc1)C(=O)N[C@@H](CCCCN)C(=O)O` [RIP] (H-PHPFHFFFVYK-OH), the Remaining is reported as 2%.
